Sampled rows, rich in hits. Any-hit rate of the full collection: about 0.99%.
GRK2 inh: inhibitors of human GRK2 displacing RNA aptamer; P25098; bead flow cytometry, FAM-aptamer displacement from GRK2; inhibition of aptamer binding, % at 10 µM; actives 0.59% (n = 330,000); AID 488847;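 active = inhibition of aptamer binding above 40%, roughly 3 SD of noise, on plates passing a quality check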;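 also: median bead fluorescence of bound FAM aptamer so fluorescent compounds give negative values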
ABCG2 block: blocks JC-1 efflux by human ABCG2 transporter; Q9UNQ0; IgMXP3 cells, flow cytometry; inhibition, % at 6.6 µM; actives 0.1% (n = 190,000);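 active = inhibition above 80%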
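Read-out basis: Efflux inhibition in percent versus controls | Test system: ABCG2 IgMXP3 and barcoded ABCB1 CCRF-Adr cell mix | Quantity: 3 million cells/mL in well | Schedule: 10 min at 25 °C | Control set: Nicardipine as high control, DMSO as low control | Reagent: JC-1 as fluorescent efflux pump substrate | Signal: Flow cytometry of retained JC-1 fluorescence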
Tn7 DDE FP: disrupts Tn7 cyclic peptide binding to fibrin D-Dimer-E complex; FP displacement of FITC-Tn7 peptide from fibrin DD(E); 0% = median of compound wells per plate; inhibition, % at 8.3 µM; actives 0.13% (n = 370,000); AID 720508;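 active = inhibition above the mean of compounds falling within the control limits plus 3 SD of them, cut at about 14% in these data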
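Assay system: human fibrin DD(E) protein / Input: 2 µM fibrin DD(E) / Benchmarks: high control of 10 µM Aha-Tn7 peptide / Measured by: fluorescence polarization of the labelled Tn7 tracer / Medium: Tris buffer with calcium and detergent, pH 7.8 / Timing: 10 min compound pre-incubation, 3 h probe incubation at room temperature / Repeats: one replicate per compound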
Tn6 DDE FP: disrupts Tn6 cyclic peptide binding to fibrin D-Dimer-E complex; Fibrin DD(E) TRITC-Tn6 fluorescence polarization displacement; inhibition, % at 8.3 µM; actives 0.21% (n = 370,000);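 active = inhibition above a per-campaign cutoff: mean of compounds within control limits plus 3 SD, cut at about 15% in these data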
ABCB1 inh: inhibitors of human ABCB1 transporter, ABCG2 counter-screen; actives 0.067% (n = 190,000); P08183; CCRF-Adr cells, JC-1 efflux, flow cytometry; inhibition, % at 6.6 µM; in the data active = inhibition above about 40%;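 also: higher value means more JC-1 retained so stronger ABCB1 efflux block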
Ins promoter up: MIN6 insulin promoter up-regulation; MIN6 insulin promoter-GFP reporter, high-content imaging; hits give high values; AID 1625; z-score at 5 µM; actives 0.3% (n = 190,000);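 active = z-score above 3 at 5 µM with at least 500 cells counted in the well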
DDE Tn7 confirm: DD(E)-Tn7 binding inhibition, FP confirmation; shares compounds with Tn7 DDE FP; AID 720628; FP displacement of TRITC-Tn7 peptide from DD(E); 0% set at plate's compound-well median; actives 5% (n = 460); inhibition, % at 8.3 µM;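 active = inhibition above the campaign cutoff, the mean of compounds within control limits plus 3 SD, cut at about 14% in these data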;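 also: displacers lower polarization since freed probe rises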
DDE Tn7 FP ctr: counter-screen hit for Tn7 peptide-fibrin DD(E) binding disruption; actives 3% (n = 460); inhibition, % at 8.3 µM; shares compounds with Tn7 DDE FP; TRITC-Tn7 probe displacement, fluorescence polarization;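 active = inhibition above the cutoff, the mean of compounds lying between the control bounds plus 3 SD of those compounds, cut at about 17% in these data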
Tn6 DDE ctr: counter-screen for inhibitors of Tn6 peptide binding to fibrin DD(E) | shares compounds with Tn6 DDE FP | TRITC-Tn6 fluorescence polarization displacement; 0% = median of compound wells, not DMSO | inhibition, % at 8.3 µM | actives 2% (n = 680);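 active = inhibition above the mean of test compounds lying between the control limits plus 3 SD of those, cut at about 14% in these data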
Tn6 DDE conf: DD(E)-Tn6 binding inhibition, FP confirmation; actives 10% (n = 680); FP displacement of TRITC-Tn6 peptide from DD(E); 0% = per-plate median of test wells; shares compounds with Tn6 DDE FP; inhibition, % at 8.3 µM;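 active = inhibition above the mean of compounds lying within the control limits plus 3 SD, cut at about 16% in these data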
Hits are given with their value; . = inactive; / = no result given; + = active, no number.

SMILES | GRK2 inh | ABCG2 block | Tn7 DDE FP | Tn6 DDE FP | ABCB1 inh | Ins promoter up | DDE Tn7 confirm | DDE Tn7 FP ctr | Tn6 DDE ctr | Tn6 DDE conf
CC(=O)NC1C(OC(=O)Cc2ccccc2)OC(COC(C)=O)C(OC(C)=O)C1OC(C)=O (stereo not drawn) | . | . | . | . | . | . | / | / | / | /
O=C1NC(=S)NC(=O)C12C(c1ccc(F)cc1)NC(=S)NC2c1ccc(F)cc1 (stereo not drawn) | . | . | . | . | . | / | / | / | / | /
O=[N+]([O-])c1ccc(N2CCCCCC2)c2nonc12 | . | / | . | 85 | / | / | / | / | . | 66
CCCCn1nnnc1C(CCSC)N1CCC2(CC1)C(=O)NCN2c1ccccc1 (stereo not drawn) | / | / | . | . | / | / | / | / | / | /
CCc1c(C)nc(N)nc1N1N=C1SCCOc1ccccc1 | . | . | . | . | . | . | / | / | / | /
O=[N+]([O-])c1ccc(NCc2ccccc2)c2nonc12 | . | . | 61 | 21 | . | 13 | 46 | 27 | 46 | 27
CCOC(=O)C1CCN(C(C)C(=O)c2c[nH]c3ccccc23)CC1 (stereo not drawn) | . | / | / | / | / | / | / | / | / | /
COc1cccc2c1C(=O)c1c(O)c3c(c(O)c1C2=O)CC(O)(C(C)=NO)CC3OC1CC(N)C(O)C(C)O1 (stereo not drawn) | / | / | 21 | + | / | / | . | 93 | . | 93
C[n+]1c(-c2ccccc2)c2cc(N)ccc2c2ccc(N)cc21 | . | / | 22 | 49 | / | / | . | 124 | . | 124
CCNC(=O)C1OC(n2cnc3c(N)ncnc32)C(O)C1O (stereo not drawn) | . | / | . | 16 | / | / | / | / | . | .

Bioassay records: PubChem, several laboratories
